Measurements collected from several papers.
Each line is one published result; the experiments were not run side by side. Converted amounts (≈) assume the structure as drawn.
Organism: Staphylococcus aureus

With `Cc1c(NN=C(C#N)C2=NC(=O)CS2)c(=O)n(-c2ccccc2)n1C` the MBC was 1 µg/mL (microbial killing, broth dilution).
For `COC(=O)c1cc(-c2cccc(NC(=O)Nc3ccc(Cl)c(C(F)(F)F)c3)c2)on1`, the MIC was over 64 µg/mL (microbial growth, broth dilution; ATCC29213).
`CCOc1cc(-c2nc3ccccc3[nH]2)ccc1O` gave an MIC of 256 µg/mL (≈ 1010 µM) (microbial growth, broth dilution; ATCC43300 MRSA; drug-resistant strain).
`COC(=O)c1cc(-c2cccc(NC(=S)Nc3ccccc3)c2)on1` gave an MIC of over 64 µg/mL (microbial growth, broth dilution; ATCC29213).
The MBC of `CCOC(=O)C1=C(C)N2NC(c3ccccc3O)N(C(Cc3c[nH]c4ccccc34)C(=O)O)C2=NC1c1ccc(Cl)cc1` (stereo not drawn) is reported as 100 µg/mL (microbial killing; drug-resistant strain).
`CN[C@H](CC(C)C)C(=O)N[C@H]1C(=O)N[C@@H](CC(N)=O)C(=O)N[C@H]2C(=O)N[C@H]3C(=O)N[C@H](C(=O)N[C@H](C(=O)O)c4cc(O)cc(O)c4-c4cc3ccc4O)[C@H](O)c3ccc(c(Cl)c3)Oc3cc2cc(c3O[C@@H]2O[C@H](CO)[C@@H](O)[C@H](O)[C@H]2O[C@H]2C[C@](C)(N)[C@H](O)[C@H](C)O2)Oc2ccc(cc2Cl)[C@H]1O` gave an MBC of 2 µM (microbial killing, broth dilution; ATCC6538).
The IC50 of `O[C@]12C=C(c3nccc4c3[nH]c3ccccc34)[C@@H]3CCN(CCCC/C=C\CC1)C[C@@]31C[C@@H]3/C=C\CCCCN3[C@H]12` is reported as 0.7 µg/mL (≈ 1.28 µM) (microbial growth; MRSA; drug-resistant strain).
`COc1ccccc1Nc1cccc2nccnc12` gave an EC50 of 20 µM (microbial growth; RN4220).
The MIC of `CCOc1ccc(-c2nc3ccccc3[nH]2)cc1` is reported as 512 µg/mL (≈ 2150 µM) (microbial growth, broth dilution; ATCC43300 MRSA; drug-resistant strain).
`COC(=O)c1cc(-c2cccc(NC(=O)Nc3cccc(Cl)c3)c2)on1` gave an MIC of over 64 µg/mL (microbial growth, broth dilution; ATCC29213).
For `CC1(C)CC[C@]2(C(=O)O)CC[C@]3(C)C(=CC[C@@H]4[C@@]5(C)CC[C@H](O)C(C)(C)[C@@H]5CC[C@]43C)[C@@H]2C1`, the MIC was 256 µg/mL (≈ 561 µM) (microbial growth; USA400).
With `Fc1cccc(Cl)c1-c1nc2ccccc2[nH]1` the MIC was 128 µg/mL (≈ 519 µM) (microbial growth, broth dilution; ATCC43300 MRSA; drug-resistant strain).
`COC(=O)c1cc(-c2cccc(NC(=O)Nc3ccc(F)cc3)c2)on1` has an MIC of over 64 µg/mL (microbial growth, broth dilution; ATCC29213).
The IC50 of `O=C(O)c1cn(C2CC2)c2cc(N3CCNCC3)c(F)cc2c1=O` is reported as 0.13 µg/mL (≈ 0.392 µM) (microbial growth; ATCC29213).
`COC(=O)c1cc(-c2cccc(NC(=S)Nc3ccc(F)cc3F)c2)on1` gave an MIC of over 64 µg/mL (microbial growth, broth dilution; ATCC29213).
With `Cc1ccc2nc(-c3ccc([N+](=O)[O-])cc3)n(Cc3ccc(Cl)cc3)c2c1` the MIC was 8 µg/mL (≈ 21.2 µM) (microbial growth, broth dilution; ATCC43300 MRSA; drug-resistant strain).
`COC(=O)c1cc(-c2cccc(NC(=O)Nc3ccc(OC)cc3)c2)on1` has an MIC of over 64 µg/mL (microbial growth, broth dilution; ATCC29213).
The MIC of `C=CCn1c(-c2ccc(Cl)c(Cl)c2)nc2ccccc21` is reported as 64 µg/mL (≈ 211 µM) (microbial growth, broth dilution; ATCC43300 MRSA; drug-resistant strain).
The MIC80 of `O=C(Sc1cccccc1=O)c1ccccc1` is reported as 13.2 µM (≈ 3.2 µg/mL) (microbial growth, broth dilution; ATCC29213).
For `O=C(O)c1cn(C2CC2)c2cc(N3CCNCC3)c(F)cc2c1=O`, the MIC was 16 µg/mL (≈ 48.3 µM) (microbial growth, broth dilution; ATCC43300 MRSA; drug-resistant strain).
With `O=C(O)c1cn(C2CC2)c2cc(N3CCNCC3)c(F)cc2c1=O` the inhibition zone was 25 mm (microbial growth; SG511; 5 µg/mL, 20 h).
